From ChEMBL document CHEMBL1944532, “Synthesis and evaluation of anticancer activity of some novel 6-aryl-2-(p-sulfamylphenyl)-pyridazin-3(2H)-ones” (Eur J Med Chem, 2012)

Experiments:
SR = experiment: Cytotoxicity against human SR cells after 48 hrs by SRB assay; assay type: functional; details: read-out: GI50
Summary of the method: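 NCI 60-cell-line five-dose screen. Cells were grown in 1640 medium with 5% fetal calf serum and 2 mM L-glutamine, with inoculum density set by cell line, and pre-incubated 24 h. Compound in DMSO was added at 10^-4 to 10^-8 M (10-fold steps) with 48 h continuous exposure. Growth was read by SRB protein assay, and GI50, TGI and LC50 were derived from dose-response.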

NCI-H522 = experiment: Cytotoxicity against human NCI-H522 cells after 48 hrs by SRB assay; assay type: functional; details: NCI-H522, 48 h, read-out: GI50
Summary of the method: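 NCI five-dose screen on the ~60-line human tumor panel. Cells grown in RPMI-1640 with 5% fetal calf serum and 2 mM L-glutamine, seeded at line-dependent density and preincubated 24 h. Compound added from DMSO at 10-fold dilutions from 10^-4 to 10^-8 M, continuous exposure 48 h. Growth read by sulforhodamine B protein stain. GI50, TGI and LC50 derived per line.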

SMILES: O=c1[nH]cc(F)c(=O)[nH]1 [FLUOROURACIL]
- GI50 (SR): 23.8 nM
- GI50 (NCI-H522): 7.28 µM
